Where a chain is given by its changes, count along the chain named.
How the values were obtained:
[1] = Oral bioavailability of ARD-61 in mice; format: in vivo; conditions: mice (data not shown)
Oral exposure = format: in vivo, mice; conditions: male, SCID, mouse, plasma, 10 mg/kg
Outline: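 Non-tumour-bearing male SCID mice were given single oral gavage at 10 mg/kg in 100% PEG200. Three mice per time point were sacrificed at 1, 3 and 6 h. 300 μL blood was taken per animal and centrifuged at 15000 rpm for 10 min. Plasma was stored at −80 °C and quantified by validated LC-MS/MS. Values are mean ± SD.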

AR protein [2] = biological target: T1, AR protein (Homo sapiens, UniProt P10275); test: Western blotting of AR protein in VCaP cells; format: cell-based; conditions: for time within which AR protein level is effectively reduced / treatment time for near-complete AR depletion: VCaP cell line
T1 sequence (P10275 1-920): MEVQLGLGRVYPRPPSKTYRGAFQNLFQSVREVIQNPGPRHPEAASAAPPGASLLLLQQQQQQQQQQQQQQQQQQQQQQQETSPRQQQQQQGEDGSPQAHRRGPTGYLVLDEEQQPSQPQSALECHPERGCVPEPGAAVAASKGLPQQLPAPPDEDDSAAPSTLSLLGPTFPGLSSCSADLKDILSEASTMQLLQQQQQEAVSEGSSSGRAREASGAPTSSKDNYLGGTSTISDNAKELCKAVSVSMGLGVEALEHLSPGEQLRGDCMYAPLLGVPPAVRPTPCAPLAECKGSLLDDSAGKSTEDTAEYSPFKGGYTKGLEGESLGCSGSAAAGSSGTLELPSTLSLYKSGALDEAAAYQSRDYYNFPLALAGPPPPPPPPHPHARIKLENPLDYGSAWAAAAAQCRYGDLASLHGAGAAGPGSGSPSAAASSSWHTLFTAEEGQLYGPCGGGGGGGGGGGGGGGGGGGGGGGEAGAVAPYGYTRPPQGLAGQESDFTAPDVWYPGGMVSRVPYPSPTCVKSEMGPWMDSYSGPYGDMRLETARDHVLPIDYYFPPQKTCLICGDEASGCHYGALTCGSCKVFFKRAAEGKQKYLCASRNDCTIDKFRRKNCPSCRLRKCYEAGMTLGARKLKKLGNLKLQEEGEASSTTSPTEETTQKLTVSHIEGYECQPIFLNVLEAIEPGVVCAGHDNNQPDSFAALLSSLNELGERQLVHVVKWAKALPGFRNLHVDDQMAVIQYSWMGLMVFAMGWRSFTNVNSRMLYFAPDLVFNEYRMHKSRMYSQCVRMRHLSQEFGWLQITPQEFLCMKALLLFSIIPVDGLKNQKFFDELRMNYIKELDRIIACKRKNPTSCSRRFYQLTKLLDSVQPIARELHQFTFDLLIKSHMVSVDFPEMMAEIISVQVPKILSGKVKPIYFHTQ

AR protein [3] = biological target: T1, AR protein; test: Pharmacodynamics: Western blot of AR protein in VCaP xenograft tumors; format: in vivo, mice
[4] = biological target: T2, AR protein (AR T878A mutation) (Homo sapiens, UniProt P10275, T878A); test: Western blotting of AR protein in LNCaP cells; format: cell-based; conditions: LNCaP cell line
T2 sequence (P10275 1-920 T878A): T1 sequence (P10275 1-920) with T878A

[5] = Drug concentrations in plasma and VCaP tumor tissue in SCID mice; format: in vivo; conditions: VCaP tumor tissue, single 20 mg/kg PO, 6 h
Outline: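 Male CB17 SCID mice carried subcutaneous VCaP xenografts (5 × 10^6 cells in 5 mg/mL Matrigel). At approximately 200 mm3 tumour volume, mice received single 20 mg/kg oral gavage in 100% PEG200. Plasma and tumour were taken at 6 and 24 h, three mice per time point. Tumours were frozen, ground in liquid nitrogen, homogenised in water:acetonitrile 4:1 at 4 °C, acetonitrile-precipitated, then assayed by validated LC-MS/MS.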

VCaP xenograft tumor = test: Antitumor activity in the VCaP xenograft tumor model; format: in vivo; conditions: all dose levels, daily oral, entire 21 day experiment, SCID mice
[6] = single oral administration 20 mg/kg, 6 h
[7] = single oral administration 20 mg/kg, 24 h

Structure (SMILES) | time within which AR protein level is effectively reduced (AR protein [2]) | treatment time for near-complete AR depletion (AR protein [2]) | reduction of AR protein level in VCaP tumor tissue (AR protein [3]; [6]) | reduction of AR protein level in VCaP tumor tissue (AR protein [3]; [7]) | time within which AR protein level is effectively reduced [4] | treatment time for near-complete AR depletion [4] | other results
Cc1cc([C@H](C(=O)N2C[C@H](O)C[C@H]2C(=O)N[C@@H](CC(=O)N2CCC(N3CCC(C#Cc4ccc(C(=O)NC5C(C)(C)C(Oc6ccc(C#N)c(Cl)c6)C5(C)C)cc4)CC3)CC2)c2ccc(-c3scnc3C)cc2)C(C)C)on1 (stereo partly shown) [ARD-61] | – | – | – | – | – | – | oral bioavailability [1]: no oral bioavailability
CC1(C)[C@H](NC(=O)c2ccc(N3CCN(CCNc4ccc5c(c4)C(=O)N(C4CCC(=O)NC4=O)C5=O)CC3)cc2)C(C)(C)[C@H]1Oc1ccc(C#N)c(Cl)c1 (stereo partly drawn) [Compound 16, N-((1R,3R)-3-(3-Chloro-4-cyanophenoxy)-2,2,4,4-tetramethylcyclobutyl)-4-(4-(2-((2-(2,6-dioxopiperidin-3-yl)-1,3-dioxoisoindolin-5-yl)amino)ethyl)piperazin-1-yl)benzamide] | – | – | – | – | – | – | concentration at 1 h (Oral exposure): 1600 nM; concentration at 3 h (Oral exposure): 1200 nM; concentration at 6 h (Oral exposure): 800 nM
CC1(C)[C@H](NC(=O)c2ccc(N3CCN(CC4CN(c5ccc6c(c5)C(=O)N(C5CCC(=O)NC5=O)C6=O)C4)CC3)cc2)C(C)(C)[C@H]1Oc1ccc(C#N)c(Cl)c1 (stereo partly drawn) [Compound 26, N-((1R,3R)-3-(3-Chloro-4-cyanophenoxy)-2,2,4,4-tetramethylcyclobutyl)-4-(4-((1-(2-(2,6-dioxopiperidin-3-yl)-1,3-dioxoisoindolin-5-yl)azetidin-3-yl)methyl)piperazin-1-yl)benzamide] | ≤ 3 h | 6 h | modest effect | effective in reducing the levels of AR protein | ≤ 3 h | 6 h | –
CC1(C)[C@H](NC(=O)c2ccc(N3CCN(C4CCN(c5ccc6c(c5)C(=O)N(C5CCC(=O)NC5=O)C6=O)CC4)CC3)cc2)C(C)(C)[C@H]1Oc1ccc(C#N)c(Cl)c1 (stereo partly drawn) [Compound 27, N-((1R,3R)-3-(3-Chloro-4-cyanophenoxy)-2,2,4,4-tetramethylcyclobutyl)-4-(4-(1-(2-(2,6-dioxopiperidin-3-yl)-1,3-dioxoisoindolin-5-yl)piperidin-4-yl)piperazin-1-yl)benzamide] | ≤ 3 h | 6 h | only modestly | only modestly | ≤ 3 h | 6 h | tumor concentration (mean ± SD) [5]: 0.3148 ± 0.0937 µg/kg
CC1(C)[C@H](NC(=O)c2ccc(N3CCN(CC4CCN(c5ccc6c(c5)C(=O)N(C5CCC(=O)NC5=O)C6=O)CC4)CC3)cc2)C(C)(C)[C@H]1Oc1ccc(C#N)c(Cl)c1 (stereo partly drawn) [Compound 28, N-((1R,3R)-3-(3-Chloro-4-cyanophenoxy)-2,2,4,4-tetramethylcyclobutyl)-4-(4-((1-(2-(2,6-dioxopiperidin-3-yl)-1,3-dioxoisoindolin-5-yl)piperidin-4-yl)methyl)piperazin-1-yl)benzamide] | ≤ 3 h | 6 h | modest effect | effective in reducing the levels of AR protein | ≤ 3 h | 6 h | reduction of AR protein level in VCaP tumor tissue (AR protein [3]; daily oral 10 mg/kg for 3 days, 3 and 6 h after last dose): effectively reduces the levels of AR protein; reduction of AR protein level in VCaP tumor tissue (AR protein [3]; daily oral 10 mg/kg for 3 days, 24 h after last dose): only a modest effect; maximum weight loss (VCaP xenograft tumor): no more than 5%
CC1(C)[C@H](NC(=O)c2ccc(N3CCC(N4CCN(c5ccc6c(c5)C(=O)N(C5CCC(=O)NC5=O)C6=O)CC4)CC3)cc2)C(C)(C)[C@H]1Oc1ccc(C#N)c(Cl)c1 (stereo partly drawn) [Compound 33, N-((1R,3R)-3-(3-Chloro-4-cyanophenoxy)-2,2,4,4-tetramethylcyclobutyl)-4-(4-(4-(2-(2,6-dioxopiperidin-3-yl)-1,3-dioxoisoindolin-5-yl)piperazin-1-yl)piperidin-1-yl)benzamide] | ≤ 3 h | – | – | – | ≤ 3 h | – | –
CC1(C)[C@H](NC(=O)c2ccc(N3CCC(CN4CCN(c5ccc6c(c5)C(=O)N(C5CCC(=O)NC5=O)C6=O)CC4)CC3)cc2)C(C)(C)[C@H]1Oc1ccc(C#N)c(Cl)c1 (stereo partly drawn) [Compound 34, N-((1R,3R)-3-(3-Chloro-4-cyanophenoxy)-2,2,4,4-tetramethylcyclobutyl)-4-(4-((4-(2-(2,6-dioxopiperidin-3-yl)-1,3-dioxoisoindolin-5-yl)piperazin-1-yl)methyl)piperidin-1-yl)benzamide] | ≤ 3 h | 6 h | – | – | ≤ 3 h | 6 h | –
CC1(C)[C@@H](NC(=O)c2ccc(N3CCN(CC4CCN(c5ccc6c(c5)C(=O)N(C5CCC(=O)NC5=O)C6=O)CC4)CC3)cc2)C[C@@H]1Oc1ccc(C#N)c(Cl)c1 (stereo partly drawn) [Compound 43, N-((1S,3S)-3-(3-Chloro-4-cyanophenoxy)-2,2-dimethylcyclobutyl)-4-(4-((1-(2-(2,6-dioxopiperidin-3-yi)-1,3-dioxoisoindolin-5-yl)-piperidin-4-yl)methyl)piperazin-1-yl)benzamide] | – | – | – | – | – | – | times less potent than compound 28 (AR protein [2]; VCaP, AR degradation): approximately 100
CNC(=O)c1ccc(N2C(=S)N(c3ccc(C#N)c(C(F)(F)F)c3)C(=O)C2(C)C)cc1F [enzalutamide, reference compound] | – | – | – | – | – | – | maximum weight loss (VCaP xenograft tumor): no more than 5%
